Assay results from ChEMBL document CHEMBL4033799, “Stable and Long-Lasting, Novel Bicyclic Peptide Plasma Kallikrein Inhibitors for the Treatment of Diabetic Macular Edema” (J Med Chem, 2018).
pKi: −log10 of the molar value.

Key:
Coagulation factor XI = Coagulation factor XI (Homo sapiens, UniProt P03951); experiment: Inhibition of factor 11a (unknown origin)
Plasma = experiment: Anti-coagulating activity in human plasma assessed as increase in coagulation time at 14 uM by aPTT assay relative to control; type: functional
Rattus norvegicus [1] = experiment: Antiinflammatory activity in Sprague-Dawley rat assessed as inhibition carrageenan-induced paw edema at 5 mg/kg, ip pretreated for 15 mins followed by carrageenan challenge measured at 4 hrs post carrageenan challenge; type: functional
Procedure, shortened: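 Male Sprague-Dawley rats got an IP pretreatment 15 min before a subplantar carrageenan injection. Paw volume was recorded at 1, 2, 4 and 6 h after carrageenan. Percent inhibition of paw edema was calculated against a vehicle-treated group.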

Rattus norvegicus [2] = experiment: Antiinflammatory activity in Sprague-Dawley rat assessed as inhibition carrageenan-induced paw edema at 5 mg/kg, ip pretreated for 15 mins followed by carrageenan challenge measured at 1 hr post carrageenan challenge; conditions: read-out: INH
Rattus norvegicus [3] = experiment: Antiinflammatory activity in Sprague-Dawley rat assessed as inhibition carrageenan-induced paw edema at 5 mg/kg, ip pretreated for 15 mins followed by carrageenan challenge measured at 6 hrs post carrageenan challenge; type: functional
Procedure, shortened: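 Male Sprague-Dawley rats received peptide IP (30, 10 or 3 mg/kg), or indomethacin IP at 5 mg/kg, 15 min before subplantar carrageenan. Paw volume was followed over time against a vehicle group.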

Rattus norvegicus [4] = experiment: Antiinflammatory activity in Sprague-Dawley rat assessed as inhibition carrageenan-induced paw edema at 5 mg/kg, ip pretreated for 15 mins followed by carrageenan challenge measured at 2 hrs post carrageenan challenge; conditions: read-out: INH
Rattus norvegicus [5] = experiment: Antiinflammatory activity in Sprague-Dawley rat assessed as inhibition carrageenan-induced paw edema at 5 mg/kg, ip pretreated for 30 mins followed by carrageenan challenge measured up to 8 hrs post carrageenan challenge; type: functional

Sequence of Coagulation factor XI (P03951 19-387 limits assumed): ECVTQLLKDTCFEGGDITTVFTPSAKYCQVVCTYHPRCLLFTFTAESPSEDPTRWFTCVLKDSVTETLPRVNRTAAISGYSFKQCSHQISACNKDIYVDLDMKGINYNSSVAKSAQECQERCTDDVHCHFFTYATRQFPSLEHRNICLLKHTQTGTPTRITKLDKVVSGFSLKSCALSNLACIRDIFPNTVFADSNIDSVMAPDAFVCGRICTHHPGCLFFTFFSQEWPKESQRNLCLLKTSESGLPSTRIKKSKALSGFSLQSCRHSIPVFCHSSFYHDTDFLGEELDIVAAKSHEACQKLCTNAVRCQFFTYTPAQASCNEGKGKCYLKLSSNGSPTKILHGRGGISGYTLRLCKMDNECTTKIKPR
Sequence of Coagulation factor XI (P03951 388-625 limits assumed): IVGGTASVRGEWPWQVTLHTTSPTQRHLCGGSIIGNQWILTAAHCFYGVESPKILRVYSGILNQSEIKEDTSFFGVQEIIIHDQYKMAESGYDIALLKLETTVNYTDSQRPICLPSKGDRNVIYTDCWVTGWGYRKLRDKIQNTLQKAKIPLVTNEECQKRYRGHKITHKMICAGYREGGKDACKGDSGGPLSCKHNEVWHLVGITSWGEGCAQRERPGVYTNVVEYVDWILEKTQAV

pKi (Coagulation factor XI) | SMILES | fold change (FC) (Plasma) | inhibition in vivo at 5 mg/kg (Rattus norvegicus [1]) [%] | inhibition in vivo at 5 mg/kg (Rattus norvegicus [2]) [%] | inhibition in vivo at 5 mg/kg (Rattus norvegicus [3]) [%] | inhibition in vivo at 5 mg/kg (Rattus norvegicus [4]) [%] | inhibition in vivo at 5 mg/kg (Rattus norvegicus [5]) [%]
6.00 | Cc1cc(Oc2nc(Oc3cccc(C(=N)N)c3)c(F)c(NC(C)CCc3ccccc3)c2F)c(C(=O)O)cc1N(C)C (configuration not stated) | 2 |  |  |  |  | 
 | COc1ccc2c(c1)c(CC(=O)O)c(C)n2C(=O)c1ccc(Cl)cc1 [INDOMETHACIN] |  | 54 | 79 | 48 | 56 | 47.2
